Like-named read-outs stand apart in the source and are kept apart here.
Experiments:
[1] = tested on: red cells (valinomycin-induced Rb+ exchange); experiment: 86Rb exchange with valinomycin, 0C; assay type: cell-based, human
Procedure, shortened: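 Human red cells washed in 150 mM NaCl, 2 mM KCl, 20 mM HEPES pH 7.4, then loaded 17 h at 37°C (50% hematocrit) with ~5 uCi/ml 86Rb in 5 mM adenosine/chloramphenicol buffer. Efflux ran at 0°C, 0.1% hematocrit, in 48 mM NaCl/112 mM KCl/5 mM HEPES pH 7.2 with 1.33% ethanol. Valinomycin was added last, with or without 10 uM DIDS. Timed samples were centrifuged to give the efflux rate constant.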

[2] = tested on: red cells (net chloride permeability); experiment: Net KCl flux with valinomycin into low chloride medium, 0C; assay type: cell-based, human
Procedure, shortened: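 Nystatin-treated high-Cl cells were washed in 150K, then 10K-Hi. Net K+ efflux was measured at 0°C, 0.1% hematocrit, in 10K-Hi with 1.33% ethanol, started by adding graded valinomycin, with or without 10 uM DIDS. K+ was read by flame photometry and taken as net KCl efflux. PK/PCl came from Goldman-equation fits, with PK linear in valinomycin and PK = 0.5 PRb.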

[3] = molecular target: T1, human erythrocyte anion exchange protein (band 3) (Homo sapiens, UniProt P02730); experiment: H2DIDS inhibition of chloride exchange in resealed ghosts with Cli < Clo, 0C; assay type: cell-based
T1 sequence (P02730 1-911): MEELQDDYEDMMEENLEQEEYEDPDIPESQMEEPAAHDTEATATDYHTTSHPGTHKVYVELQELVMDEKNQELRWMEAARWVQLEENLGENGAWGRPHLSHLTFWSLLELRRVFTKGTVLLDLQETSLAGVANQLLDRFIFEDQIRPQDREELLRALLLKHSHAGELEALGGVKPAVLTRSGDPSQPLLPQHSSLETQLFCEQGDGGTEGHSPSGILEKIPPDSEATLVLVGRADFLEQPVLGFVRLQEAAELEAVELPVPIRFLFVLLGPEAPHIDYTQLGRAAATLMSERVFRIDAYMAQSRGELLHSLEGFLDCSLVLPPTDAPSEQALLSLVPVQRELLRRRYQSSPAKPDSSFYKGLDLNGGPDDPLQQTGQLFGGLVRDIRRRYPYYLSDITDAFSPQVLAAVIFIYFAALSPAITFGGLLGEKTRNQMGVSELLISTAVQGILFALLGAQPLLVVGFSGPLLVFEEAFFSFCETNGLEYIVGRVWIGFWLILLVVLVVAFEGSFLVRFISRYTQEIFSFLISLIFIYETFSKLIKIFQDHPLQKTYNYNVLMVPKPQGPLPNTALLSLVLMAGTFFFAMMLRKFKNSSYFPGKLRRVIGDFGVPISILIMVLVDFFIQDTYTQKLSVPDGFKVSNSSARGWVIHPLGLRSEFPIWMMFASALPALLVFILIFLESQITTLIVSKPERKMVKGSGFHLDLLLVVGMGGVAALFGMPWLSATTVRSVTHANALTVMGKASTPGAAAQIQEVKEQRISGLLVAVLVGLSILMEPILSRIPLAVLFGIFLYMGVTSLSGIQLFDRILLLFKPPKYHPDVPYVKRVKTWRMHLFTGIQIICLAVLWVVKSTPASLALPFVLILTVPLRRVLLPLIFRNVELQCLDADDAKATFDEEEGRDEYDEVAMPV
Procedure, shortened: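 Washed cells were lysed at 0°C in 3.5 mM acetic acid, 4 mM MgSO4, 1 mM EGTA. Tris/KCl/sodium citrate was added for 10 or 60 mM internal Cl; after 10 min at 0°C, ghosts were resealed 45 min at 37°C. They were washed in 60 mM NaCl, 60 mM Na citrate, 5 mM HEPES, 5 mM glucose, MgSO4, pH 7.2. 36Cl efflux with graded H2DIDS was measured at 0°C; ID50 came from Dixon-plot x-intercepts.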

[4] = molecular target: T1, human erythrocyte anion exchange protein (band 3); assay type: cell-based; details: Table III mean
Procedure, shortened: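 Washed cells in 60K-Hi (pH 7.2) were pretreated 45 min at 37°C, 10% hematocrit, with 2.5 uM (low pH) or 5 uM (high pH) H2DIDS. They were albumin-washed, nystatin-treated (75 ug/ml, 10 min each in 60K-Hi then 60K-Lo, 0°C) and washed into 60K-Lo at pH 7.2 or 9.0. 36Cl efflux with graded H2DIDS and Cl ratios were measured at 0°C in those media. ID50 came from Dixon-plot x-intercepts.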

**Q.** How did the “effect on Rb+ exchange” value ([1]; DIDS 10 uM, valinomycin-induced Rb+ exchange) turn out when `O=S(=O)(O)c1cc(N=C=S)ccc1C=Cc1ccc(N=C=S)cc1S(=O)(=O)O` [DIDS, 4,4'-diisothiocyano-stilbene-2,2'-disulfonic acid] was run?
**A.** no significant effect

**Q.** What about the PRb ([1]; Fig. 7, 10 uM valinomycin with 10 uM DIDS present) of the same compound?
**A.** 0.09216 mmol/kg Hb - min - mM

**Q.** And the “plateau net KCl efflux” value ([2]; in the presence of 10 uM DIDS, high valinomycin concentrations)?
**A.** greatly reduced

**Q.** For `O=S(=O)(O)c1cc(N=C=S)ccc1CCc1ccc(N=C=S)cc1S(=O)(=O)O` [H2DIDS, 4,4'-diisothiocyano-1,2-diphenylethane-2,2'-disulfonic acid], which “ID50* (no chloride gradient), mean” value ([3]; Table II mean, extracellular Cl 60 mM, intracellular Cl ~60 mM, 0C) is on record?
**A.** 0.15 AM

**Q.** What about the “ID50 (with chloride gradient Clo > Cli), mean” value ([3]; Table II mean, intracellular Cl averaged 27.8 mM, mean Clo/Cli 2.35, 0C) of the same compound?
**A.** 0.21 AM

**Q.** And the “ID50/ID50*, mean” value ([3]; Table II mean, mean Clo/Cli 2.35)?
**A.** 1.41

**Q.** And the “increase in ID50 caused by high pH” value ([3]; pH 9.0 versus pH 7.2, chloride ratio nearly invariant with pH)?
**A.** 30%

**Q.** What about the “ID50* (no chloride gradient), mean” value ([4]; extracellular Cl 60 mM, intracellular Cl ~60 mM, 0C) of the same compound?
**A.** 0.24 AM

**Q.** And the “ID50 (chloride gradient induced by increasing pH), mean” value ([4]; intracellular Cl averaged 14.4 mM, mean Clo/Cli 4.66, 0C)?
**A.** 0.47 AM

**Q.** And the “ID50/ID50*, mean” value ([4]; mean Clo/Cli 4.66)?
**A.** 2.00

**Q.** How did the PRb ([1]; Fig. 7, control cells, 10 uM valinomycin) turn out when `CC(C)[C@@H]1NC(=O)[C@H](C)OC(=O)[C@@H](C(C)C)NC(=O)[C@@H](C(C)C)OC(=O)[C@H](C(C)C)NC(=O)[C@H](C)OC(=O)[C@@H](C(C)C)NC(=O)[C@@H](C(C)C)OC(=O)[C@H](C(C)C)NC(=O)[C@H](C)OC(=O)[C@@H](C(C)C)NC(=O)[C@@H](C(C)C)OC1=O` [valinomycin] was run?
**A.** 0.09134 mmol/kg Hb - min - mM

**Q.** What about the PK/PCl ratio ([2]; 10 uM valinomycin, 10K-Hi medium, assuming PK = 0.5 PRb) of the same compound?
**A.** 33

**Q.** What about the PK/PCl ratio ([2]; valinomycin, other experiments, medium with 150 mM NaCl and 10 mM KCl) of the same compound?
**A.** > 20

— paper PMC2215654 (The Journal of General Physiology, 1984)
